Measured values published in ChEMBL document CHEMBL1152670, “Synthesis and in vitro evaluation of aspartate transcarbamoylase inhibitors” (Bioorg Med Chem, 2009).
pKi: −log10 of the molar value. Activity calls are given as the source filed them. The calls are words filed in the database; no cut-off is given here.

What was measured:
Escherichia coli [1] = assay: Inhibition of histidine-tagged Escherichia coli ATCase catalytic domain assessed as N-carbamoyl-L-aspartate formation at 0.5 to 6 uM by colorimetric assay
Procedure, shortened: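 E. coli His-tagged C3 ATCase catalytic subunit (75 ng/mL), purified from strain/plasmid pEK17/EK1104, run at room temperature in 0.1 M Tris-acetate pH 8.3 with 10 mM L-aspartate. N-carbamoyl-L-aspartate formation read colorimetrically. […] Ki and inhibition mode derived from these kinetics.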

[2] = Inhibition of histidine-tagged Escherichia coli ATCase catalytic domain assessed as N-carbamoyl-L-aspartate formation by colorimetric assay; conditions: for pKi: read-out: Ki
Procedure, shortened: (§1)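 E. coli His-tagged C3 (catalytic subunit) ATCase, purified from pEK17/EK1104, at 75 ng/mL. Assay at room temperature in 0.1 M Tris-acetate pH 8.3 with 10 mM L-aspartate. […] N-carbamoyl-L-aspartate formation was read colorimetrically. Ki and inhibition mode were taken from the kinetics.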

Escherichia coli [3] = assay: Ratio of compound Ki to N-phosphonacetyl-L-aspartate Ki for histidine-tagged Escherichia coli ATCase catalytic domain
Escherichia coli [4] = assay: Ratio of compound Ki to (2S)-2-(2-(hydroxy(hydroxymethyl)phosphoryl)acetamido)succinic acid Ki for histidine-tagged Escherichia coli ATCase catalytic domain
[5] = Uncompetitive inhibition of histidine-tagged Escherichia coli ATCase catalytic domain assessed as N-carbamoyl-L-aspartate formation by colorimetric assay; procedure, shortened: as §1

| Compound | pKi [2] | Ratio Ki (Escherichia coli [3]) | other results |
| --- | --- | --- | --- |
| O=C(O)C[C@H](NC(=O)CC(C(=O)O)C(=O)O)C(=O)O |  |  | inhibition (Escherichia coli [1]): inactive |
| O=C(O)C[C@H](NC(=O)C[PH](=O)O)C(=O)O | 6.38 | 26 |  |
| O=C(O)CC(=O)N[C@@H](CC(=O)O)C(=O)O |  |  | inhibition (Escherichia coli [1]): inactive |
| O=C(O)C[C@H](NC(=O)C[PH](=O)CO)C(=O)O (some centres not stated) | 6.72 | 12 |  |
| O=C(O)CCC(=O)N[C@@H](CC(=O)O)C(=O)O |  |  | inhibition (Escherichia coli [1]): inactive |
| O=C(O)C[C@H](NC(=O)NCP(=O)(O)O)C(=O)O | 5.68 | 131 |  |
| O=C(O)C[C@H](NC(=O)COP(=O)(O)O)C(=O)O | 6.68 | 13 |  |
| O=C(O)C[C@H](NC(=O)CP(=O)(O)CCO)C(=O)O |  | 156 | Ratio Ki (Escherichia coli [4]): 13; pKi [5]: 5.60 |
| O=C(O)C[C@@H](C(=O)O)N1CCP(=O)(O)CC1 |  |  | Ki [2]: Not Active |
| O=C(O)C[C@@H](C(=O)O)N1CP(=O)(O)CC1=O |  |  | Ki [2]: Not Active |
| O=C(O)C[C@H](NC(=O)CP(=O)(O)O)C(=O)O [PALA] | 7.80 |  |  |
| O=C(O)C[C@H](NC(=O)CP(=O)(O)CC(=O)O)C(=O)O | 5.44 | 225 |  |
| O=C(O)C[C@@H](C(=O)O)N1CCP(=O)(O)CC1=O | 6.00 | 63 |  |
| O=C(O)C[C@H](NC(=O)OCP(=O)(O)O)C(=O)O |  |  | Ki [2]: Not Active |
